Experiment [1] relates to CCRF-CEM. The experiment is described as follows: Inhibitory activity was tested against CEM cells. The class given is functional, cell-based. Particulars: Homo sapiens.
Experiment [2] relates to CCRF-CEM. Description: Average potency against CEM cells. The class given is functional, Homo sapiens.
Experiment [3] concerns Tumor Cell line. Description: Tested against human tumor cell lines, mean graph mid point values(MG MID) are determined. The class given is functional. In short, it runs like this: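 Panel of about 55 human tumor cell lines from nine cancer types: leukemia, melanoma, non-small-cell lung, colon, CNS, ovarian, renal, prostate and breast. Compounds were tested from 10⁻⁴ to 10⁻⁸ M, and the 50% growth-inhibitory concentration was found for each line.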

In experiment [4] the test system is L1210. Description: Average potency against L1210 cells. The format is functional, Mus musculus.
Experiment [5] deals with MOLT-4. The experiment is described as follows: Average potency against Molt4/C8cells. The format is functional, Homo sapiens.
Experiment [6] relates to MOLT-4. Description: Inhibitory activity was tested against Molt4/C8 cells. The class given is functional, cell-based. Particulars: Homo sapiens.
Experiment [7] concerns P388. Description: Average potency against P388 cells. The class given is functional, Mus musculus.
In experiment [8] the test system is P388. The experiment is described as follows: Inhibitory activity was tested against P388 cells. The format is functional, cell-based. The following applies: Mus musculus.
Experiment [9] has as its system L1210. Description: Inhibitory activity was tested against L1210 cells. The format is functional, cell-based. Particulars: Mus musculus.

The values that follow come from ChEMBL document CHEMBL1132632, “Conformational and quantitative structure-activity relationship study of cytotoxic 2-arylidenebenzocycloalkanones” (J Med Chem, 1999).

Each structure is given as a SMILES string.

With `O=C1/C(=C/c2cccc([N+](=O)[O-])c2)Cc2ccccc21`, the IC50 (in general, the concentration needed to halve the response being measured) in experiment [1] was 222 µM; in experiment [6], over 500 µM; in [8] it was over 50 µM; in experiment [9], 256 µM. Also, the AP in [2] is 155 µM; in experiment [4], 127 µM; in experiment [5], 267 µM; in experiment [7], 42.9 µM. For the same molecule, the “MG MID” value in [3] is 91.2 µM.

`O=C1CCCCC/C1=C\c1cccc([N+](=O)[O-])c1`: the IC50 in [1] amounted to 30.1 µM; in [6], 39.2 µM; in [8], 23.6 µM; in experiment [9] it was 162 µM. For the same molecule, the AP turned out to be 136 µM in experiment [2], 227 µM in experiment [4], 186 µM in [5] and 34.5 µM in [7]. For the same molecule, in experiment [3], the “MG MID” value worked out at 30.2 µM.

For the molecule `CN(C)c1ccc(/C=C2\CCCCCC2=O)cc1`, the half-inhibitory concentration (IC50) in experiment [1] came to 45.1 µM; in [6], 57.4 µM; in [8] it was 18.8 µM; in experiment [9] it was 79.1 µM. In addition, the AP in experiment [2] worked out at 136 µM; in [4], 227 µM; in experiment [5], 186 µM; in experiment [7] it was 34.5 µM. In addition, in experiment [3], the “MG MID” value was 85.1 µM.

In the case of `O=C1CCCCC/C1=C\c1ccc(Cl)cc1`, the IC50 in experiment [1] worked out at 43.5 µM; in experiment [6], 52.6 µM; in experiment [8], 19.1 µM; in experiment [9], 83 µM. The AP stood at 136 µM in [2], 227 µM in [4], 186 µM in experiment [5] and 34.5 µM in [7]. In [3], the “MG MID” value was 33.1 µM.

In the case of `COc1cccc(/C=C2\CCCc3ccccc3C2=O)c1`, the 50% inhibitory concentration (IC50) in experiment [1] was 9.5 µM; in [6], over 100 µM; in experiment [8] it was 13.9 µM; in experiment [9] it was 56.3 µM. The AP in experiment [2] turned out to be 47 µM; in experiment [4], 85.2 µM; in experiment [5], 66 µM; in [7], 11.2 µM. For the same molecule, the “MG MID” value in experiment [3] was 15.9 µM.

For `O=C1CCCCC/C1=C\c1ccc([N+](=O)[O-])cc1`, the IC50 in [1] turned out to be 36.3 µM; in experiment [6] it was 39.6 µM; in experiment [8], 25.2 µM; in experiment [9] it was 104 µM. Further, the AP in [2] stood at 136 µM; in [4] it was 227 µM; in experiment [5], 186 µM; in experiment [7], 34.5 µM. Moreover, the “MG MID” value in [3] is 30.2 µM.

Regarding `O=C1CCCCC/C1=C\c1ccc(F)cc1`, the 50% inhibitory concentration (IC50) in experiment [1] was 198 µM; in [6], 250 µM; in experiment [8], over 50 µM; in experiment [9], 291 µM. The AP in [2] was found to be 136 µM; in experiment [4], 227 µM; in experiment [5], 186 µM; in experiment [7] it was 34.5 µM. The “MG MID” value in experiment [3] turned out to be 83.2 µM.

As to `O=C1CCCCC/C1=C\c1ccccc1`, the half-maximal inhibitory concentration (IC50) is 110 µM in experiment [1], 215 µM in experiment [6], over 50 µM in experiment [8] and 261 µM in experiment [9]. Further, the AP in experiment [2] was 136 µM; in experiment [4], 227 µM; in [5], 186 µM; in experiment [7], 34.5 µM. Also, the “MG MID” value in [3] amounted to 91.2 µM.

As for `O=C1/C(=C/c2cccc(Br)c2)CCc2ccccc21`, the IC50 in experiment [1] was 8.79 µM; in experiment [6] it was 21.2 µM; in experiment [8], 16.6 µM; in experiment [9], 158 µM. Further, the AP is 115 µM in experiment [2], 135 µM in experiment [4], 158 µM in experiment [5] and 20.9 µM in experiment [7]. The “MG MID” value in experiment [3] was determined as 11.8 µM.

As to `O=C1CCCCC/C1=C\c1cccc(F)c1`, the IC50 was 224 µM in experiment [1], 482 µM in experiment [6], over 50 µM in [8] and 382 µM in [9]. Further, the AP in [2] was found to be 136 µM; in experiment [4], 227 µM; in experiment [5], 186 µM; in [7], 34.5 µM. In addition, the “MG MID” value in [3] stood at 67.6 µM.

Turning to `CN(C)c1ccc(/C=C2\CCCc3ccccc3C2=O)cc1`, the AP in experiment [2] was 47 µM; in [4], 85.2 µM; in experiment [5] it was 66 µM; in experiment [7] it was 11.2 µM. The “MG MID” value in [3] came out at 1.41 µM.

Consider `O=C1/C(=C/c2cccc(F)c2)CCCc2ccccc21`, for which the 50% inhibitory concentration (IC50) stood at 11.2 µM in [1], 28.3 µM in experiment [6], 10.9 µM in [8] and 134 µM in [9]. Further, the AP was determined as 47 µM in experiment [2], 85.2 µM in experiment [4], 66 µM in experiment [5] and 11.2 µM in experiment [7]. The “MG MID” value in [3] worked out at 16.2 µM.

Turning to `Cc1cccc(/C=C2\CCCc3ccccc3C2=O)c1`, the 50% inhibitory concentration (IC50) in experiment [1] turned out to be 15.8 µM; in experiment [6] it was 34.6 µM; in [8], 19.9 µM; in experiment [9], 54.4 µM. Moreover, the AP in [2] is 47 µM; in experiment [4], 85.2 µM; in experiment [5], 66 µM; in experiment [7] it was 11.2 µM. For the same molecule, in [3], the “MG MID” value was 20 µM.

`O=C1/C(=C/c2cccc([N+](=O)[O-])c2)CCCc2ccccc21`: the IC50 in experiment [1] is 7.72 µM; in experiment [6], 8.82 µM; in experiment [8], 15.8 µM; in experiment [9] it was 48.8 µM. For the same molecule, the AP in [2] is 47 µM; in experiment [4], 85.2 µM; in [5], 66 µM; in [7] it was 11.2 µM. In experiment [3], the “MG MID” value was found to be 10.2 µM.

As for `O=C1/C(=C/c2ccc(Cl)cc2)CCCc2ccccc21`, the IC50 in experiment [1] is 15.1 µM; in experiment [6], 33 µM; in experiment [8] it was 9.5 µM; in experiment [9], 51.8 µM. Also, the AP in experiment [2] stood at 47 µM; in experiment [4] it was 85.2 µM; in experiment [5] it was 66 µM; in experiment [7], 11.2 µM. Further, the “MG MID” value in experiment [3] worked out at 17 µM.

As for `O=C1/C(=C/c2ccc([N+](=O)[O-])cc2)CCCc2ccccc21`, the half-inhibitory concentration (IC50) was over 500 µM in experiment [1], over 500 µM in experiment [6], 10.9 µM in [8] and over 500 µM in experiment [9]. For the same molecule, the AP in [2] amounted to 47 µM; in experiment [4], 85.2 µM; in experiment [5] it was 66 µM; in experiment [7] it was 11.2 µM. Also, the “MG MID” value in experiment [3] amounted to 89.1 µM.

Take `O=C1/C(=C/c2ccccc2)CCCc2ccccc21`: the IC50 was 28.9 µM in experiment [1], 42.7 µM in experiment [6], 12.7 µM in [8] and 106 µM in experiment [9]. For the same molecule, the AP was found to be 47 µM in experiment [2], 85.2 µM in experiment [4], 66 µM in experiment [5] and 11.2 µM in experiment [7]. Besides, in experiment [3], the “MG MID” value is 18.6 µM.

For the molecule `COc1ccc(/C=C2\CCCCCC2=O)cc1`, the 50% inhibitory concentration (IC50) in [1] is 194 µM; in experiment [6], 250 µM; in [8], over 50 µM; in experiment [9], 306 µM. For the same molecule, the AP amounted to 136 µM in experiment [2], 227 µM in experiment [4], 186 µM in [5] and 34.5 µM in experiment [7]. Besides, in experiment [3], the “MG MID” value is 100 µM.

As to `O=C1/C(=C/c2cccc(Cl)c2)CCCc2ccccc21`, the IC50 in [1] stood at 9.44 µM; in experiment [6], 23.8 µM; in experiment [8], 8.2 µM; in [9], 52.3 µM. The AP in experiment [2] was 47 µM; in experiment [4], 85.2 µM; in [5], 66 µM; in [7] it was 11.2 µM. The “MG MID” value in experiment [3] worked out at 16.6 µM.

As for `Cc1ccc(/C=C2\CCCCCC2=O)cc1`, the IC50 in [1] is over 500 µM; in experiment [6], over 500 µM; in experiment [8], over 50 µM; in experiment [9], over 500 µM. Besides, the AP was determined as 136 µM in experiment [2], 227 µM in [4], 186 µM in [5] and 34.5 µM in experiment [7]. The “MG MID” value in experiment [3] was 83.2 µM.

As to `COc1cccc(/C=C2\Cc3ccccc3C2=O)c1`, the IC50 was over 500 µM in experiment [1], over 500 µM in experiment [6], over 50 µM in [8] and 217 µM in [9]. Besides, the AP in [2] was found to be 155 µM; in experiment [4], 127 µM; in experiment [5], 267 µM; in [7], 42.9 µM.

In the case of `O=C1/C(=C/c2ccc(Br)cc2)CCc2ccccc21`, the 50% inhibitory concentration (IC50) in experiment [1] is over 500 µM; in [6] it was over 500 µM; in [8] it was 20.4 µM; in experiment [9], 202 µM. Moreover, the AP stood at 115 µM in experiment [2], 135 µM in experiment [4], 158 µM in experiment [5] and 20.9 µM in [7].

In the case of `O=C1/C(=C/c2cccc(F)c2)Cc2ccccc21`, the IC50 in experiment [1] was 39.2 µM; in experiment [6] it was 46.1 µM; in experiment [8], 40 µM; in experiment [9], 181 µM. In addition, the AP stood at 155 µM in experiment [2], 127 µM in [4], 267 µM in experiment [5] and 42.9 µM in experiment [7].

Regarding `O=C1CCCCC/C1=C\c1cccc(Cl)c1`, the concentration for half-maximal inhibition (IC50) in experiment [1] was 40.5 µM; in experiment [6], 88.6 µM; in [8], 25.7 µM; in experiment [9] it was 144 µM. Besides, the AP in [2] turned out to be 136 µM; in [4], 227 µM; in [5] it was 186 µM; in experiment [7] it was 34.5 µM. Further, the “MG MID” value in experiment [3] is 41.7 µM.
